Assays:
Oryctolagus cuniculus = species: Oryctolagus cuniculus; test: Intrinsic activity at muscarinic M1 receptor in electrically stimulated New Zealand rabbit vas deferens relative to McN-A-343; format: tissue-based
Method in brief: (§1)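 Intrinsic activity as ratio of compound's maximal response to that of reference full agonist (McN-A-343 for vas deferens, bethanechol for atrium and ileum), from cumulative concentration–response curves; mean of 6-8 experiments.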

[1] = biological target: T1, Muscarinic acetylcholine receptor M1 (Homo sapiens, UniProt P11229); test: biochemical; format: cell-based, CHO
T1 sequence (P11229 whole entry): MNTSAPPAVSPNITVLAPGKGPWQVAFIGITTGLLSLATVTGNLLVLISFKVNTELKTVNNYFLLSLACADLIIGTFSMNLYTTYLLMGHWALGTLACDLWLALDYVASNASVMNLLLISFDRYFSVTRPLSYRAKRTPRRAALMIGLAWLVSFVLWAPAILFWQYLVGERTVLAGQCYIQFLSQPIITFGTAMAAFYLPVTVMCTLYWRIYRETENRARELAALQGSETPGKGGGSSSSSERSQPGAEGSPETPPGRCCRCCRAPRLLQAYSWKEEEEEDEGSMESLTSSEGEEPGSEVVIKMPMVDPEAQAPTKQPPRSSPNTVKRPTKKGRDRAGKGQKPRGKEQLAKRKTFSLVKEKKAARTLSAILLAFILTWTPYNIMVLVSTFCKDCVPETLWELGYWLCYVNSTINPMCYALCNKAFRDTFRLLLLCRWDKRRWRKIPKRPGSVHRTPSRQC

[2] = biological target: T2, Muscarinic acetylcholine receptor M2 (Homo sapiens, UniProt P08172); test: Displacement of [3H]QNB from human muscarinic M2 receptor expressed in CHO cells; format: cell-based
T2 sequence (P08172 whole entry): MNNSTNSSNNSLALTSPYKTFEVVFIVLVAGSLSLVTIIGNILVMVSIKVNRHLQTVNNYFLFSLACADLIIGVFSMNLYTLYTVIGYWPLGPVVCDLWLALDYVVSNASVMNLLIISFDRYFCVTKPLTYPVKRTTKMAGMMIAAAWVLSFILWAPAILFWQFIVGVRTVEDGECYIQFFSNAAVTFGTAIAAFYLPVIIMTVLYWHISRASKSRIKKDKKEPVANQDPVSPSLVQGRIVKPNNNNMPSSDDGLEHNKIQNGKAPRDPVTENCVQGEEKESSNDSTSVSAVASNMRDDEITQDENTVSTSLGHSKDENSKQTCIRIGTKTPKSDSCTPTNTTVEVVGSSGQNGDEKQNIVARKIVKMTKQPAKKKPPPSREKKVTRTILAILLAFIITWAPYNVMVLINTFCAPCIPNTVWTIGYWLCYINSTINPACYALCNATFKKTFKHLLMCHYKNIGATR
Method in brief: (§2)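 Membranes (10-50 µg protein) from stable CHO lines expressing human m2-m5, competed against 180 pM [3H]QNB in 50 mM Tris-HCl pH 7.4 with 1% DMSO; 120 min at 25 °C to equilibrium; nonspecific binding with 0.5 µM atropine; GF-C filtration, scintillation counting; IC50 by logistic fit, Ki via Cheng–Prusoff using saturation-derived KD (5–2500 pM [3H]QNB).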

[3] = biological target: Muscarinic acetylcholine receptor M3 (Homo sapiens, UniProt P20309); test: Displacement of [3H]QNB from human muscarinic M3 receptor expressed in CHO cells; format: cell-based
Sequence of Muscarinic acetylcholine receptor M3 (P20309 whole entry): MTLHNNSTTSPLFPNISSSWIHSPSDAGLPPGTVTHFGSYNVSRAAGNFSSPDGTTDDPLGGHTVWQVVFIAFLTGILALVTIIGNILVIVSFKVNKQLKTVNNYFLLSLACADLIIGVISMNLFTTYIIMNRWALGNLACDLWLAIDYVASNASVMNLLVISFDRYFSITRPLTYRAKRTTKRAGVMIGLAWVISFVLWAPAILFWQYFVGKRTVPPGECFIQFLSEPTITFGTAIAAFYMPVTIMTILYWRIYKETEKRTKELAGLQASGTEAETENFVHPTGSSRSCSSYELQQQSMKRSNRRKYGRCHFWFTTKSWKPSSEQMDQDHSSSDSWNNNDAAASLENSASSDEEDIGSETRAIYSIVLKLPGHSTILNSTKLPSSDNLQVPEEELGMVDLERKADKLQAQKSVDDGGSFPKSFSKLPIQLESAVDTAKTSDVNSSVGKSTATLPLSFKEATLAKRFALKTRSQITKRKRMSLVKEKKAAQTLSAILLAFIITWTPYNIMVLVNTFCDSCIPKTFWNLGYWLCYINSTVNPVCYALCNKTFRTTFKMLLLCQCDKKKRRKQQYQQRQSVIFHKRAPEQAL

[4] = biological target: T3, Muscarinic acetylcholine receptor M4 (Homo sapiens, UniProt P08173); test: Displacement of [3H]QNB from human muscarinic M4 receptor expressed in CHO cells; format: cell-based; method in brief: as §2
T3 sequence (P08173 whole entry): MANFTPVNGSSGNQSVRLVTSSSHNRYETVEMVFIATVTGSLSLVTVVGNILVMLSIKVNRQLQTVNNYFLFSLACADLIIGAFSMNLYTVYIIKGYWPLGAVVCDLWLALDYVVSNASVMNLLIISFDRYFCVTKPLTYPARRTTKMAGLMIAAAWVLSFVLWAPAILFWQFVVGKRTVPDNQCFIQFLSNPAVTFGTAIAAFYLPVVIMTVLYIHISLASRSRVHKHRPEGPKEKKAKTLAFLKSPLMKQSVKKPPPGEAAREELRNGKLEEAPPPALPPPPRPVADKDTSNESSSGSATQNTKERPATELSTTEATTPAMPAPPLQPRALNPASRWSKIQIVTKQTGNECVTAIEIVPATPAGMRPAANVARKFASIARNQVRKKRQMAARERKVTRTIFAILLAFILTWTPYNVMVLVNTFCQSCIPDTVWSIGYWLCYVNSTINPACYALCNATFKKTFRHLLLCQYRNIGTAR

[5] = biological target: T4, Muscarinic acetylcholine receptor M5 (Homo sapiens, UniProt P08912); test: Displacement of [3H]QNB from human muscarinic M5 receptor expressed in CHO cells; format: cell-based
T4 sequence (P08912 whole entry): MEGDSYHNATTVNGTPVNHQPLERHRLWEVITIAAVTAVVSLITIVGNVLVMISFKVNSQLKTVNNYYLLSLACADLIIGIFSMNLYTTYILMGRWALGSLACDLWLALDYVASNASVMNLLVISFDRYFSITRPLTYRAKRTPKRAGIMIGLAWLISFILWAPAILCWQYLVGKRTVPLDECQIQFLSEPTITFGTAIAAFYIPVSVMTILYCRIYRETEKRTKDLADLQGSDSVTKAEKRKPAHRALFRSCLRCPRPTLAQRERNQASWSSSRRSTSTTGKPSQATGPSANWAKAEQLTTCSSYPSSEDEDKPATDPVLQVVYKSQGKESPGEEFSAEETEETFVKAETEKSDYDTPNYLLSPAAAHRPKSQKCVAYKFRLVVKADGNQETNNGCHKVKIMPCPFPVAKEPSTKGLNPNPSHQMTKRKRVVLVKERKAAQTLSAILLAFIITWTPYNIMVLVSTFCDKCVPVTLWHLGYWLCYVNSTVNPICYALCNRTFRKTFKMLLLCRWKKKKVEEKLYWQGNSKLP

Cavia porcellus = species: Cavia porcellus; test: Intrinsic activity at muscarinic M2 receptor in electrically stimulated guinea-pig left atrium relative to benthanechol; format: tissue-based; conditions: Cardiac atrium; method in brief: as §1
[6] = biological target: Muscarinic acetylcholine receptor M3 (Cavia porcellus) (UniProt Q8VH26); test: Intrinsic activity at muscarinic M3 receptor in guinea-pig ileum relative to benthanechol; format: tissue-based; method in brief: as §1
Sequence of Muscarinic acetylcholine receptor M3 (Cavia porcellus) (Q8VH26 1-587): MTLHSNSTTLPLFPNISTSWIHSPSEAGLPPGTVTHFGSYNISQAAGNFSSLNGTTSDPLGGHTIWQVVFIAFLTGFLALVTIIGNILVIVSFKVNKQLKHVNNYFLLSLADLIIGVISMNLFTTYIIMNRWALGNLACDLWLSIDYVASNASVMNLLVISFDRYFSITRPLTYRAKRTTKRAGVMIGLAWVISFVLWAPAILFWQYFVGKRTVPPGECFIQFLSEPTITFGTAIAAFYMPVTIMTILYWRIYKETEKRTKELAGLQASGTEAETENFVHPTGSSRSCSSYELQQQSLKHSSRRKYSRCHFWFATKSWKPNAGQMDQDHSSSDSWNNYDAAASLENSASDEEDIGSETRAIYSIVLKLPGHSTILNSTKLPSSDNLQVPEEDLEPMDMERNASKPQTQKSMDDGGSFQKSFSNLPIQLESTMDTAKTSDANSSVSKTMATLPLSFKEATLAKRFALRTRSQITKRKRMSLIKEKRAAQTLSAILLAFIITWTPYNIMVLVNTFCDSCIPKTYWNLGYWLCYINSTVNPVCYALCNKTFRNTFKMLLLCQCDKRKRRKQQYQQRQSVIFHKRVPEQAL

[7] = Antagonist activity at muscarinic M1 receptor in electrically stimulated New Zealand rabbit vas deferens; format: functional, Oryctolagus cuniculus
Method in brief: (§3)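 Antagonist mode: after 30 min incubation with test compound (10 nM–100 µM), concentration–response curve to full agonist (bethanechol or McN-A-343) repeated; pKB as molar concentration giving twofold EC50 shift, Furchgott's method; mean of 6-8 experiments.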

[8] = Antagonist activity at muscarinic M2 receptor in electrically stimulated guinea-pig left atrium; format: functional, Cavia porcellus, Cardiac atrium; method in brief: as §3
[9] = biological target: Muscarinic acetylcholine receptor M3 (Cavia porcellus) (UniProt Q8VH26); test: Antagonist activity at muscarinic M3 receptor in guinea-pig ileum; format: functional, tissue-based; method in brief: as §3

Structure (SMILES): O=C(O)C(=O)O.O=C1CCON1CC#CCN1CCCCC1
- Intrinsic activity (Oryctolagus cuniculus): 0
- Ki [1]: 819 nM
- Ki [2]: 40 nM
- Ki [3]: 537 nM
- Ki [4]: 792 nM
- Ki [5]: 544 nM
- Intrinsic activity (Cavia porcellus): 0.2
- Intrinsic activity [6]: 0
- pKb [7]: 6.45
- pKb [8]: 5.94
- pKb [9]: 5.55
